Hits are enriched below; roughly 3.2% of the tested compounds scored in any of these assays.
MEKK2mut PB1 HTS – MEK5 binding signal on mutant MEKK2 PB1, primary screen, biochemical, multiplex bead flow cytometry, Alexa488-MEK5; AID 1530, 2009; Alexa488-MEK5 binding to MEKK2 mutant; 290,000 compounds, 0.35% hits; percent response, % at 10 µM; in the data active = percent response above about 24%, passing the limit was not always enough
Apaf-1 inh – inhibitors of human Apaf-1 apoptosome, primary screen, biochemical, DEVD-Rh110 fluorescence, uHTS | Apoptotic protease-activating factor 1 (Homo sapiens), O14727 | reconstituted apoptosome caspase-3 activity | inhibition, % at 20 µM | 330,000 compounds, 0.71% hits; active = inhibition of at least 40% at 20 µM;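 also: plate controls were DMSO wells for no effect and DEVD-CHO caspase inhibitor wells for full effect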
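System – cell-free apoptosome with Apaf-1, procaspase-3 and caspase-9 · Buffer or medium – pH 7.5 Hepes buffer with CHAPS, BSA, DTT · Also added – cytochrome c with DEVD-Rh110 · Times – 30 min compound preincubation, 50 min activation, room temperature · Technique – Rh110 fluorescence intensity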
MEKK2 WT-MEK5 – modulators of MEK5 binding to wildtype MEKK2, primary screen, biochemical, multiplex bead flow cytometry, Alexa488-MEK5; Mitogen-activated protein kinase kinase kinase 2 (Homo sapiens), Q9Y2U5; Alexa488-MEK5 binding to MEKK2 WT; actives lie on both sides; binding response (% of control), % at 10 µM; 290,000 compounds, 1.1% hits; in the data active = binding response below about 67% or above about 130%
DSG3 Ab inh – inhibitors of pemphigus antibody binding to DSG3, primary screen, biochemical, bead-based, flow cytometry, scFv-GFP. AID 588358, 2011. 310,000 compounds, 0.48% hits. Desmoglein-3 (Homo sapiens), P32926. binding (percent of control), % at 10 µM. DSG3-coupled beads, scFv-anti-DSG3-GFP binding; active compounds read low;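 active = binding more than 3 SD below its plate's average and above zero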;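 also: hits lower antibody fragment binding to DSG3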
Target sequence (P32926 whole entry, looked up, the tested form may be a part): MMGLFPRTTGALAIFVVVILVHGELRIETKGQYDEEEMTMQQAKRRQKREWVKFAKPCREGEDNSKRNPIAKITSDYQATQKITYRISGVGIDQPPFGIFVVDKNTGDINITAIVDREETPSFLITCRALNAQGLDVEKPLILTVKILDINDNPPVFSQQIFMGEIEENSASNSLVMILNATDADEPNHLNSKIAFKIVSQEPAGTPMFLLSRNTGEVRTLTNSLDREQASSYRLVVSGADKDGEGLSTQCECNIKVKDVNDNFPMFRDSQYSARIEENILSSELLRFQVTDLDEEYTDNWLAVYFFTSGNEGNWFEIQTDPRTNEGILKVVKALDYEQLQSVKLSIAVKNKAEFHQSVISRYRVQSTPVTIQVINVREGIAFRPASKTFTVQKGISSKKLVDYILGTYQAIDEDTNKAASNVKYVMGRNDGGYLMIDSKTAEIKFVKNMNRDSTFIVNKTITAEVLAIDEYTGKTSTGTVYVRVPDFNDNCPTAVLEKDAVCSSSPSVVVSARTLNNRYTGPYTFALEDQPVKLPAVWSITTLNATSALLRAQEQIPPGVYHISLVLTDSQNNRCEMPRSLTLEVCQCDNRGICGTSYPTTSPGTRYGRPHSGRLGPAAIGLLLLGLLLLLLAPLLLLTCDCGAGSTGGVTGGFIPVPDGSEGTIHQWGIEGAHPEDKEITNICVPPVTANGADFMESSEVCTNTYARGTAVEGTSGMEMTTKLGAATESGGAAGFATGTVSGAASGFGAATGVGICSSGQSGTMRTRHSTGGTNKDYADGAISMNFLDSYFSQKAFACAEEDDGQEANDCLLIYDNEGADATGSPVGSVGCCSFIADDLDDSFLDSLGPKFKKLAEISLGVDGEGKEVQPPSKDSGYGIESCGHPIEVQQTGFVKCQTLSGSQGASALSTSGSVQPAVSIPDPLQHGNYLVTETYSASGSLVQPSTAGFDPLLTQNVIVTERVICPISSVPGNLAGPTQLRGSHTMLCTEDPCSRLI
UBC13 polyUb – UBC13 polyubiquitin chain formation inhibitors, primary screen, biochemical, TR-FRET, uHTS | inhibition, % at 20 µM | 330,000 compounds, 0.47% hits; in the data active = inhibition above about 45%, passing the limit was not always enough
MEKK3 PB1 HTS – modulators of MEKK3-MEK5 PB1 binding, primary screen, biochemical, wildtype MEKK3, multiplex bead flow cytometry, Alexa488-MEK5 | Mitogen-activated protein kinase kinase kinase 3 (Homo sapiens), Q99759 | bead-based flow cytometry, Alexa488-MEK5 binding to MEKK3; actives lie on both sides; 0 = blocked by unlabeled MEK5, 100 = vehicle | binding response (% of control), % at 10 µM | 290,000 compounds, 1.4% hits | AID 1529, 2009;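 active = binding response more than 3 SD above or below the average of its plate-row segment, actives on both sides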;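 also: Alexa488 bead fluorescence after subtracting the streptavidin-only scavenger bead signal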
An asterisk follows results filed as active; ? = inconclusive; / = no result given; [ ] = remark or other dose.

SMILES	MEKK2mut PB1 HTS	Apaf-1 inh	MEKK2 WT-MEK5	DSG3 Ab inh	UBC13 polyUb	MEKK3 PB1 HTS
Cc1ccc(-n2c(=O)c3cc4c(=O)n(-c5ccc(C)c(C)c5)c(=O)c4c(C(=O)c4ccc(C(=O)O)cc4)c3c2=O)cc1C	-12	27	29*[inhibitor]	88	-25	48*[inhibitor]
Cc1ccc(-n2cnc3c(=O)[nH]cnc32)cc1[N+](=O)[O-]	/	/	/	108	/	/
COc1cccc(CN(C)C(=O)c2ccc(OCC(=O)Nc3cccc(C(F)(F)F)c3)c(OC)c2)c1	/	25	/	112	2	/
O=C(c1ccco1)N1CCN(Cc2ccccc2Br)CC1	-3	3	96	72*	-3	96
CCOc1ccc2oc(C(=O)NCc3ccccc3CN3CCCC3)c(C)c2c1	/	30	/	103	26	/
Cc1ccc(-c2noc(CCC(=O)N3CCN(c4cccc(C(F)(F)F)c4)CC3)n2)cc1	15	42*	111	103	-8	107
COc1ccc(-n2ccc(=O)c(C(=O)Nc3ccc(S(=O)(=O)Nc4nccs4)cc3)n2)cc1	7	9	101	49*	-11	100
CCN(CC)CCN(C(=O)CN1C(=O)c2ccccc2C1=O)c1nc2cc3c(cc2s1)OCO3	14	23	122	111	6	105
CCOc1ccc(CN2CCN(Cc3cccc4nonc34)CC2CCO)cc1 (stereo not drawn)	19	-20	117	113	4	104
CCCc1cc(=O)oc2cc(OCC(=O)NCc3cccs3)ccc12	0	4	106	46*	9	103
CCOC(=O)c1c(C)oc2ccc(O)cc12	0	3	94	102	25	105
CC(=O)/C(N)=N/Nc1cccc(Cl)c1	9	2	16*	109	-22	96
O=C(Nc1ccccc1)c1ccc2nc(-c3ccco3)c(-c3ccco3)nc2c1	-5	60*	71	94	-19	90
C#CCOCCOCCOCCNc1nc(N2CCOCC2)nc(N2CCN(C(=O)[C@H](Cc3cc4ccccc4[nH]3)n3cc([C@@H](N)CC(C)C)nn3)CC2)n1	25	15	136	102	28	107
N#CC1c2ccccc2-c2ccccc2N1C(=O)c1ccccc1 (stereo not drawn)	/	/	/	98	/	/
C#CCOCCOCCOCCNc1nc(N2CCN(C(=O)[C@H](CCC(=O)O)n3cc(C(N)Cc4ccc(O)cc4)nn3)CC2)nc(N2CCN(C(=O)[C@H](CCCCN)n3cc(C(N)[C@H](C)CC)nn3)CC2)n1 (stereo partly drawn)	2	-2	76	/	-7	84
CN=c1scc(-c2c[nH]c3ccccc23)n1C	0	-2	112	103	0	117
CC(=O)Nc1ccc(S(=O)(=O)N[C@@H](C)C(=O)OCC(=O)c2ccc(C)cc2)cc1	/	-2	/	101	4	/
CCOC(=O)c1cc2c(c(-c3ccccc3)n1)[C@@H](CCO)N(S(=O)(=O)C(C)(C)C)C2	/	/	/	117	/	/
Nc1nc(Cl)cc(Oc2ccc([N+](=O)[O-])cc2)n1	12	-2	107	55*	8	106
COc1ccc(S(N)(=O)=O)cc1C(=O)NC1CCCc2ccccc21 (stereo not drawn)	-1	3	101	-38*	5	99
COc1ccc(N2CCN(C(=O)COC(=O)COc3cc(C)cc(C)c3)CC2)cc1	/	8	/	?	-3	/
CCNC(=O)c1ccccc1NC(=O)C1CC(=O)N(C(C)C)C1 (stereo not drawn)	5	2	99	101	-3	96
COc1ccc(NC(=O)CN(c2ccc(OC)cc2)S(=O)(=O)c2c(C)nn(C)c2C)cc1	-1	9	99	-9.2*	-12	101
CC[n+]1c(/C=C/C=C/N(C(C)=O)c2ccccc2)sc2cc(OC)ccc21	15	/	11*	/	/	89
SMILES	MEKK2mut PB1 HTS	Apaf-1 inh	MEKK2 WT-MEK5	DSG3 Ab inh	UBC13 polyUb	MEKK3 PB1 HTS
CC(C)N(C(=O)[C@H]1C[C@H](CC(=O)NCCc2ccccn2)C(=O)N2CCc3c([nH]c4cc(CCC(=O)N(C)C)ccc34)[C@]12C)C(C)C	/	8	/	99	/	/
Cc1c(NC(=O)c2cc(-c3ccc(F)cc3)nc3ccccc23)c(=O)n(-c2ccccc2)n1C	/	1	/	67*	-6	/
NC(=O)c1ccsc1NC(=O)COC(=O)c1cnccn1	/	-23	/	80*	-18	/
COc1ccc(/C=N/Nc2cc(OC)ncn2)cc1	0	/	97	102	/	106
Cc1c(N=C/C=C2/N(C)c3ccccc3C2(C)C)c(=O)n(-c2ccccc2)n1C	1	2	-5.0*	92	-1	76
C=CCNc1nc(-c2cccc(OC)c2O)nc2ccccc12	0	13	104	92*	1	103
O=C(CSc1nc(-c2ccccc2)cc(=O)[nH]1)NCc1ccc2c(c1)OCO2	-4	-1	101	68*	1	100
O=C(CNC(=O)N1CC(=O)Nc2ccccc21)Nc1ccc(Cl)cc1Cl	/	/	/	94	/	/
COc1ccc(S(=O)(=O)N(C)CC(=O)Nc2ccccc2SC)cc1	-2	-2	101	107	13	97
Cc1cccc(CN2C(=O)c3ccccc3S(=O)(=O)c3ccc(C(=O)NCCCN4CCCC4)cc32)c1	15	21	141*	113	14	106
Cc1cccc(N(CC(=O)NC(C)(C)C)C(=O)CCC(=O)Nc2nccs2)c1	13	3	111	117	1	106
CC(=O)C1=C(C)NC(SCC(=O)c2ccc(Cl)cc2Cl)=C(C#N)C1c1ccco1 (stereo not drawn)	-1	28	85	77*	-18	104
COc1ccc(/C=N/Nc2nc(=O)[nH]nc2C)cc1[N+](=O)[O-]	0	-8	105	97	-45	124
COc1ccc(CNC(=O)CCSCc2ccccc2Cl)c(OC)c1	0	7	107	102	10	126
Oc1ccccc1-c1nnc(COc2ccc(Cl)cc2Cl)o1	0	0	93	66*	15	96
Cc1c(CCOC(=O)C23CC4CC(CC(C)(C4)C2)C3)sc[n+]1Cc1ccccc1	0	23	113	/	27	94

Screening results: PubChem, several laboratories
